Laboratory results as given in ChEMBL document CHEMBL1129072, “4-(Phenylamino)pyrrolopyrimidines: potent and selective, ATP site directed inhibitors of the EGF-receptor protein tyrosine kinase” (J Med Chem, 1996).
pIC50: −log10 of the molar value.

What was measured:
[1] = target: T1, Epidermal growth factor receptor (Homo sapiens, UniProt P00533); assay: In vitro inhibitory activity against epidermal growth factor receptor
NIH3T3 [2] = assay: Inhibition of PDGF-induced c-fos mRNA expression in BALB/c 3T3 cells; assay type: functional, cell-based; settings: Mus musculus
[3] = target: Protein kinase C alpha type (Homo sapiens, UniProt P17252); assay: Inhibition of Protein kinase C alpha
Procedure, shortened: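 Enzymes purified as previously reported. Compounds were dissolved in DMSO and diluted in buffer to a final assay DMSO of 1%. IC50 values are averages of at least three determinations.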

[4] = target: Proto-oncogene tyrosine-protein kinase Src (Homo sapiens, UniProt P12931); assay: Inhibition of tyrosine kinase c-Src
Sequence of Proto-oncogene tyrosine-protein kinase Src (P12931 2-536 limits assumed): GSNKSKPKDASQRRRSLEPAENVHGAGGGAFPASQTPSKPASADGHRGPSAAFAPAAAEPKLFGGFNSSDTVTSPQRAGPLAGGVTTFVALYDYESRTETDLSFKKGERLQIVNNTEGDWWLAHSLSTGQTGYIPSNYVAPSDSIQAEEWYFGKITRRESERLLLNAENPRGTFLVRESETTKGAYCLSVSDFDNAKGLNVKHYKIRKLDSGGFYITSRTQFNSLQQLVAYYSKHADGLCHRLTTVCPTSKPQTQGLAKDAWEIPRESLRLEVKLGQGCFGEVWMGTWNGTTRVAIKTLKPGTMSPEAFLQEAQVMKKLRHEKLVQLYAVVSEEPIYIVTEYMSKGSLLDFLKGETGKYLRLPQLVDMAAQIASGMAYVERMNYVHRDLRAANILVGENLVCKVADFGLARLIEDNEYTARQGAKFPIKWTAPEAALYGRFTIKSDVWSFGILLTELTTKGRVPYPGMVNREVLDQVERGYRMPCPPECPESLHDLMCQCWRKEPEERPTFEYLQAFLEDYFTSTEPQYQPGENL
Procedure, shortened: (§1)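 Enzyme purification and in vitro kinase assay as previously described. Compounds dissolved in DMSO and diluted in buffer to 1% DMSO final in the assay. IC50 values are averages of at least three determinations.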

[5] = target: Tyrosine-protein kinase ABL (Homo sapiens, UniProt P00519+P42684); assay: Inhibition of tyrosine kinase v-Abl; assay type: protein assay; procedure, shortened: as §1
[6] = target: T1, Epidermal growth factor receptor; assay: Inhibition of EGF-stimulated tyrosine phosphorylation in A431 cells expressing EGF-R
Balb/MK = assay: Inhibition of proliferation of EGF-dependent BALB/MK cells; assay type: functional, cell-based; settings: Mus musculus
NIH3T3 [7] = assay: Inhibition of PDGF-stimulated tyrosine phosphorylation in BALB/c3T3 cells; assay type: functional, cell-based; settings: Mus musculus
Procedure, shortened: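 Total cellular tyrosine phosphorylation was stimulated with PDGF in BALB/c 3T3 cells and read by microtiter ELISA. Results are reported as IC50 in µM.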

T1 sequence (P00533 whole entry): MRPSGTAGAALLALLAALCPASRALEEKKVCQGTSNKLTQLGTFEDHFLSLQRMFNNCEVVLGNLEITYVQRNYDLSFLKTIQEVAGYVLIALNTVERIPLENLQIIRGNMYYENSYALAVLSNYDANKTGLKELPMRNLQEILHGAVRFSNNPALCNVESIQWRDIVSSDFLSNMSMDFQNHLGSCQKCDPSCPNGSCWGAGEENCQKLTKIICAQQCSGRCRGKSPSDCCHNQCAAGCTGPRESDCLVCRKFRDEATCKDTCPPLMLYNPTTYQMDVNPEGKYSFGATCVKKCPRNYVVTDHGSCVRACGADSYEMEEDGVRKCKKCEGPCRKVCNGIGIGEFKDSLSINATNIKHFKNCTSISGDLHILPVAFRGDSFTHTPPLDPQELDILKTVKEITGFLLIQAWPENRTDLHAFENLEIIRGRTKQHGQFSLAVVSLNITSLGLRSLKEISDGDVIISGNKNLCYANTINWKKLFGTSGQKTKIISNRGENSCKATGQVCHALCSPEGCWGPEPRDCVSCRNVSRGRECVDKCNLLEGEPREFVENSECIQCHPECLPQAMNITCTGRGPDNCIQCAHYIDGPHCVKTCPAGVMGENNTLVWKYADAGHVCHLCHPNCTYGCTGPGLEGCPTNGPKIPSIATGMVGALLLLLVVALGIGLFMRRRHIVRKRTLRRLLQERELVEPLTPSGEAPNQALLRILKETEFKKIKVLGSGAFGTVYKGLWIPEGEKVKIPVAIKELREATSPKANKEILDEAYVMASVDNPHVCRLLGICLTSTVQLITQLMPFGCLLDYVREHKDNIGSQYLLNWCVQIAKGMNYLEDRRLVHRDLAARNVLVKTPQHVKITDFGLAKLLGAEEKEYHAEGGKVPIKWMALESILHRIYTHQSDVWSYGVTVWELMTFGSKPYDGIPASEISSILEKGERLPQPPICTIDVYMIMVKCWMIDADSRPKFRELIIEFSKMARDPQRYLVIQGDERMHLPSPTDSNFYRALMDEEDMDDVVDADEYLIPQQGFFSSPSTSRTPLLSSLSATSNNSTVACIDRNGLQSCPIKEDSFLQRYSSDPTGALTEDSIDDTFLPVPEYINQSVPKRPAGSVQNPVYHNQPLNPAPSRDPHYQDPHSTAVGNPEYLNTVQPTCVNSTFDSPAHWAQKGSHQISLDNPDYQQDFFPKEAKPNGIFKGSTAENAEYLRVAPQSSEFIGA

pIC50 [1] | pIC50 [3] | pIC50 [4] | IC50 [5] | pIC50 [5] | Compound | pIC50 (Balb/MK) | further results
5.72 | – | – | – | – | Cc1[nH]c2ncnc(Nc3cccc(C(F)(F)F)c3)c2c1C | – | –
– | < 4.00 | < 4.00 | 40.5 µM | – | Cc1[nH]c2ncnc(Nc3cccc(Cl)c3)c2c1C | – | pIC50 (NIH3T3 [2]): < 4.00
– | < 4.00 | < 4.00 | 5.3 µM | – | Cc1cccc(Nc2ncnc3[nH]c(C)c(C)c23)c1 | 5.14 | pIC50 [6]: < 4.00
– | < 4.00 | < 4.00 | > 100 µM | – | Cc1cccc(Nc2ncnc3[nH]c4c(c23)CCCC4)c1 | < 4.30 | pIC50 [6]: < 4.00; pIC50 (NIH3T3 [7]): < 5.00
– | – | < 4.00 | > 100 µM | – | Clc1cccc(Nc2ncnc3[nH]c(-c4ccccc4)c(-c4ccccc4)c23)c1 | < 4.30 | pIC50 (NIH3T3 [7]): < 5.00
5.68 | – | – | – | – | Cc1ccc(Nc2ncnc3[nH]c(C)c(C)c23)cc1 | – | –
– | < 4.00 | < 4.00 | 99 µM | – | Cc1[nH]c2ncnc(Nc3cccc(F)c3)c2c1C | 4.52 | pIC50 [6]: < 4.00
4.11 | – | – | – | – | CCc1ccc(Nc2ncnc3[nH]c(C)c(C)c23)cc1 | – | –
< 4.00 | – | – | – | – | CCc1ccccc1Nc1ncnc2[nH]c(C)c(C)c12 | – | –
8.00 | < 4.00 | < 4.00 | > 100 µM | – | Cc1c(-c2ccccc2)[nH]c2ncnc(Nc3cccc(Cl)c3)c12 | < 4.30 | pIC50 [6]: 5.22; pIC50 (NIH3T3 [7]): < 5.00
5.16 | – | – | – | – | Cc1[nH]c2ncnc(NC3CCCCC3)c2c1C | – | –
5.97 | – | – | – | – | Cc1[nH]c2ncnc(NCc3ccccc3)c2c1C | – | –
4.79 | – | – | – | – | Cc1[nH]c2ncnc(Nc3cccc(C(=O)O)c3)c2c1C | – | –
6.07 | – | – | – | – | COc1cccc(Nc2ncnc3[nH]c4c(c23)CCCC4)c1 | – | –
– | < 4.00 | < 4.00 | > 100 µM | – | c1ccc(Nc2ncnc3[nH]c4c(c23)CCCC4)cc1 | – | pIC50 (NIH3T3 [7]): < 5.00
6.38 | – | – | – | – | Oc1cccc(Nc2ncnc3[nH]c4c(c23)CCCC4)c1 | – | –
– | < 4.00 | < 4.00 | – | < 4.00 | Brc1cccc(Nc2ncnc3[nH]c4c(c23)CCCC4)c1 | 5.85 | pIC50 [6]: 6.40; pIC50 (NIH3T3 [7]): < 5.00; pIC50 (NIH3T3 [2]): < 4.00
< 4.30 | – | – | – | – | Cc1[nH]c2ncnc(Nc3ccc(Cl)cc3)c2c1C | – | –
< 4.00 | – | – | – | – | CCOC(=O)c1cccc(Nc2ncnc3[nH]c(C)c(C)c23)c1 | – | –
< 4.30 | – | – | – | – | CCc1ccc(Nc2ncnc3[nH]c4c(c23)CCCC4)cc1 | – | –
5.92 | – | – | – | – | COc1cccc(Nc2ncnc3[nH]c(C)c(C)c23)c1 | – | –
< 4.00 | – | – | – | – | Cc1nc(Nc2cccc(Cl)c2)c2c(C)c(C)[nH]c2n1 | – | –
4.12 | – | – | – | – | Cc1[nH]c2ncnc(Nc3ccccc3Cl)c2c1C | – | –
4.59 | – | – | – | – | O=C(O)c1cccc(Nc2ncnc3[nH]c4c(c23)CCCC4)c1 | – | –
5.90 | – | – | – | – | Cc1[nH]c2ncnc(Nc3cccc(O)c3)c2c1C | – | –
– | 4.12 | < 4.00 | – | – | Cc1[nH]c2ncnc(Nc3ccccc3)c2c1C | – | pIC50 (NIH3T3 [7]): < 5.00
6.70 | – | – | – | – | Cc1[nH]c2ncnc(Nc3cccc(C#N)c3)c2c1C | – | –
5.60 | – | – | – | – | Cc1[nH]c2ncnc(Oc3cccc(Cl)c3)c2c1C | – | –
6.30 | – | – | – | – | Cc1[nH]c2ncnc(N(C)c3cccc(Cl)c3)c2c1C | – | –

Compound | pIC50 [1] | pIC50 [3] | pIC50 [4] | IC50 [5] | pIC50 [5] | pIC50 (Balb/MK) | further results
Clc1cccc(Nc2ncnc3[nH]c4ccccc4c23)c1 | 8.22 | < 4.00 | < 4.00 | 30 µM | – | 6.33 | pIC50 [6]: 6.92; pIC50 (NIH3T3 [2]): < 4.00
Cc1[nH]c2ncnc(Nc3cccc(Cl)c3)c2c1-c1ccccc1 | 6.64 | – | < 4.00 | > 100 µM | – | 4.42 | pIC50 [6]: 5.22
Cc1[nH]c2ncnc(Nc3cccc(Br)c3)c2c1C | – | < 4.00 | < 4.00 | 2.3 µM | – | 5.85 | pIC50 [6]: 5.82; pIC50 (NIH3T3 [7]): < 5.00; pIC50 (NIH3T3 [2]): < 4.00
Clc1cccc(Nc2ncnc3[nH]c4c(c23)CCCC4)c1 | – | < 4.00 | < 4.00 | > 100 µM | – | 6.01 | pIC50 (NIH3T3 [7]): < 5.00; pIC50 (NIH3T3 [2]): < 4.00
